High-throughput results from PubChem.
This is a sample that favours compounds with a hit; in the whole collection about 9.6% have one here.
TNAP inh hiacc – blocks human TNAP under high phosphate acceptor concentration | P05186 | purified TNAP, CDP-star luminescence, 1 M DEA | inhibition, % at 20 µM | hit rate 0.03% among 200,000 | AID 1135;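 active = over 50% inhibition of tissue-nonspecific alkaline phosphatase at 20 µM in the single-dose screen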;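 note: plate controls were DMSO wells for no effect and EDTA-quenched wells as full inhibition for full effect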
Target sequence (P05186 whole entry, looked up): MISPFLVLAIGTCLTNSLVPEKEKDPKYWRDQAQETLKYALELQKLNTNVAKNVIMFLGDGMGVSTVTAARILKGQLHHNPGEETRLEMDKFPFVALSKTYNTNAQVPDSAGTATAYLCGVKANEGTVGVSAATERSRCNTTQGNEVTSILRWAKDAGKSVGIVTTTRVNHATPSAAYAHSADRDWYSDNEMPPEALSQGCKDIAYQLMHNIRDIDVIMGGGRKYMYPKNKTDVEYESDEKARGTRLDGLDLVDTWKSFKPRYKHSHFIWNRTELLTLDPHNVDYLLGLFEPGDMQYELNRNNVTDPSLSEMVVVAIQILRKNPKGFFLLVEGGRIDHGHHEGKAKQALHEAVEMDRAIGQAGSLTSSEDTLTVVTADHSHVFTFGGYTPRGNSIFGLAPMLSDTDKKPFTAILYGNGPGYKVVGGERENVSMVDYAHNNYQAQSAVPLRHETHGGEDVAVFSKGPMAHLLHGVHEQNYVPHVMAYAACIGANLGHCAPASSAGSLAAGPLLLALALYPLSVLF
HCT116 PTEN-null – growth suppressors of cells with PTEN tumor suppressor deletion. hit rate 1.2% among 140,000. HCT116 PTEN-null viability, CellTiter-Glo, 60 h; stronger effect = lower value. AID 827. viability, % at 10 µM;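 active = viability at or below a set limit, 4 SD under the median of all tested compounds, cut at about 3.7% in these data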;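 note: PTEN knockout HCT116 line with beta catenin targeted HCT116 as companion control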
HCT116 bCat-KO – beta-catenin-lacking colon tumor cell growth suppression; AID 818; HCT116 beta-catenin knockout viability, CellTiter-Glo, 60 h; stronger effect = lower value; hit rate 1.5% among 140,000; viability, % at 10 µM;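 active = viability at or under a set limit, the compound median less 4 SD, cut at about 6% in these data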;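 note: 0% = Hyamine 1622 control at 20 µM and 100% = untreated cell control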
TNAP inh noacc – TNAP (human) inhibition, acceptor-free conditions; P05186; purified TNAP, CDP-star luminescence, 30 min; inhibition, % at 20 µM; hit rate 0.26% among 200,000; AID 1012;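 active = tissue-nonspecific alkaline phosphatase inhibition above about 50% at 20 µM in the single-dose screen, limit read from the data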;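 note: 0% = DMSO negative control and 100% = EDTA positive control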
L major viab – Leishmania major promastigote growth inhibition | Leishmania major promastigotes, resazurin fluorescence viability | inhibition, % at 10 µM | hit rate 9% among 200,000; in the data active = inhibition above about 50%;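 note: promastigotes grown with compound for 44 hours at 28 °C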
TNAP act hi DEA – TNAP (human) activation, high acceptor; P05186; purified TNAP, CDP-star luminescence, 1 M DEA, 30 min; stronger effect = higher value; 0 = EDTA background, 1 = DMSO-only activity; activation factor at 20 µM; 200,000 tested, under 10 active; AID 1136;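 active = activation factor at least 2 at 20 µM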
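Test system – human TNAP · Doses – 20 µM single point · Incubation – 30 min, room temperature · Signal – luminescent substrate turnover signal · Read-out basis – activation factor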
* hit, by the source's call; / = no result given.

SMILES	TNAP inh hiacc	HCT116 PTEN-null	HCT116 bCat-KO	TNAP inh noacc	L major viab	TNAP act hi DEA
O=C(NCc1ccccn1)C(=O)NN=C1CCCCCCC1	1	/	/	-54	-5	1
Cc1ccc(NC(=O)c2ccc([N+](=O)[O-])o2)cc1S(=O)(=O)N1CCOCC1	-2	/	/	-9	99*	1
CC1=C(CC(=O)c2ccccc2)C(=O)c2ccccc2C1=O	1	2.0*	2.2*	-3	94*	1
CCN(CC)C(=O)c1ccc(/C=C/c2c[nH]c3ccccc23)[n+](C)c1	21	88	84	18	3	0.8
Oc1cccc(C(O)CNCc2ccc(OCc3ccc(Cl)cc3Cl)cc2)c1 (stereo unspecified)	-5	/	/	-11	97*	1.1
CC(=O)Nc1ccc(Br)cc1C(=O)C(=O)O	0	90	94	-9	-9	1
COCCCn1c(=N)c(C(=O)NCc2ccc3c(c2)OCO3)cc2c(=O)n3ccccc3nc21	0	29	24	10	17	1
N#Cc1cccc(NCC(=O)Nc2ccc3c(c2)OCCO3)c1	-6	/	/	-17	-7	1.1
CCOC(=O)c1cc(C)n(CCCN2CCOCC2)c1C	-6	97	100	-11	90*	1.1
CCN(CC)S(=O)(=O)c1cc(NC(=O)C(C)N2CCN(c3ccccn3)CC2)ccc1C (stereo unspecified)	-4	/	/	-10	11	1
O=C(N/N=C/c1ccccc1)c1sccc1OCc1ccc(F)cc1	-2	66	73	-7	92*	1
CCOC(=O)COc1c(/C=N\OC)cc(Cl)cc1OC	1	/	/	-4	-4	1
Cc1ccc(S(=O)(=O)Oc2ccc(/C=N/NC(=O)c3cccnc3)cc2)cc1	-4	/	/	-5	-8	1
COc1ccc(OCCSCc2nnc(NC(=O)Nc3ccc(Cl)cc3)s2)cc1	-1	35	42	-15	-1	1
Nc1nnnn1/N=C/C=C/c1ccccc1	-3	100	92	-14	-9	1
O=C(Nc1nnc(-c2ccccc2SCc2ccccc2F)s1)Nc1ccccc1F	-8	1.4*	1.3*	-12	-3	1.1
Oc1ccc(N=Nc2nc(-c3ccccc3)c(-c3ccccc3)[nH]2)cc1	58*	53	64	49	96*	0.4
CCn1c(C)nc2cc(C(=O)N/N=C(\C)c3ccc(OC)cc3O)ccc21	-3	/	/	-200	38	1
CC1CCCN(CCCOc2ccc(Br)cc2Cl)C1 (stereo unspecified)	-5	/	/	-10	89*	1
Cc1cc(C)n(C(=O)c2ccc([N+](=O)[O-])c(Cl)c2)n1	-2	90	78	-10	92*	1
COc1cccc(/C=N/NC(=O)C(=O)NCc2cccnc2)c1O	-1	89	93	-170	98*	1
COc1cccc(C2CC(c3cccc(Br)c3)n3nc(N)nc3N2)c1 (stereo unspecified)	0	81	86	-12	75*	1
COc1ccc(N2CC(O)=C(c3n(C)c4ccccc4[n+]3C)C2=N)cc1	-3	97	100	-10	-6	1
O=C(Cc1ccc(Cl)cc1)Nc1ccccc1Sc1ccccc1	-7	70	74	-10	44	1.1
CC(C)CC(=O)Nc1ccc2c(c1)OCO2	-6	/	/	-11	-7	1.1
SMILES	TNAP inh hiacc	HCT116 PTEN-null	HCT116 bCat-KO	TNAP inh noacc	L major viab	TNAP act hi DEA
COc1ccc(C2Nc3ccc4ccccc4c3-c3c2c(=O)oc2ccccc32)cc1 (stereo unspecified)	-5	1.5*	3.2*	-21	100*	1
C=CCn1c(SCC(=O)Nc2ccccc2-c2ccccc2)nc2cc(C(=O)O)ccc2c1=O	-4	/	/	6	2	1
CCCN(CCC)CCCNC(=O)c1cn(CC)c2ccc(S(=O)(=O)N3CCc4ccccc4C3)cc2c1=O	-3	/	/	-6	99*	1
CCN(CC)S(=O)(=O)c1cccc(-c2nnc(SCC(=O)c3ccc(Cl)s3)n2C)c1	-3	67	70	-2	78*	1
O=C(CSCc1ccccc1)N1CCN(Cc2ccc3c(c2)OCO3)CC1	-2	98	81	-7	99*	1
Cc1cc2oc(C(=O)Nc3ccc(S(N)(=O)=O)cc3)c(C)c2cc1Cl	2	/	/	-4	-9	1
CN1c2ccccc2C(C)(C)C12CC(c1ccc(Cl)c(S(=O)(=O)N3CCCC3)c1)=NO2 (stereo unspecified)	3	82	73	-2	69*	1
CC(=O)Nc1ccc(S(=O)(=O)Oc2ccc(/C=C3\SC(N)=NC3=O)cc2)cc1	1	/	/	-3	2	1
Cc1ccc2nc(-c3ccc(NC(=O)CSc4ccccc4)cc3)[nH]c2c1	1	8	3.2*	-7	24	1
c1ccc(-c2ccccc2OCCCCN2CCCCC2)cc1	-1	55	68	-8	95*	1
O=C(COc1cccnc1[N+](=O)[O-])NCc1ccco1	-6	/	/	-11	-2	1.1
CC(=O)c1cc(-c2ccccc2)n(CC(=O)Nc2cccc(C)c2)c1C	-8	78	77	-7	64*	1.1
CCN(CC)S(=O)(=O)c1cc(C(=O)N(C)CC(=O)Nc2ccc(Cl)cc2)ccc1Cl	-7	72	70	-9	39	1.1
CC1CN(c2nc3ccccc3cc2-c2ccccc2)CC(C)O1 (stereo unspecified)	2	/	/	-4	38	1
NC(=O)COC(=O)c1ccccc1OCc1ccccc1Cl	-3	/	/	-7	5	1
CCOc1ccc(C(=O)NNC2CC(=O)N(Cc3ccc(Cl)cc3)C2=O)cc1OC (stereo unspecified)	-4	/	/	-9	0	1
Cc1nnc(SCC(=O)NNC(=O)CC#N)[nH]c1=O	2	103	92	-3	-2	1
CC1CC(C)CN(CC(=O)N2CCCc3c2c(=O)oc2ccc(OCc4ccccc4)cc32)C1 (stereo unspecified)	-3	13	3.5*	-15	32	1
O=C(NCCc1c[nH]c2ccccc12)C1CCN(S(=O)(=O)c2ccccc2F)CC1	2	/	/	-10	98*	1
CCC/C=N/NC(=O)c1[nH]c2c([N+](=O)[O-])cccc2c1C	6	13	13	-15	-8	0.9
CN1CCN(C(=S)Nc2cc([N+](=O)[O-])ccc2Cl)CC1	2	101	91	29	66*	1
C[C@](N)(Cc1ccc(O)c(O)c1)C(=O)O	5	18	6.1*	54*	-9	1
CCOC(=O)C1CCCN(C(=O)Cn2cnc3c2c(=O)n(C)c(=O)n3C)C1 (stereo unspecified)	-6	92	99	-11	-4	1.1
CCOc1cc(/C=C(\C#N)C(=O)NCC2CCCO2)ccc1O (stereo unspecified)	23	101	88	9	64*	0.8
COc1ccc(C(=O)Nc2nc(C)cc(C)n2)cc1	4	/	/	-5	-10	1
